In ChEMBL document CHEMBL4028818, “Tricyclic 4,4-dimethyl-3,4-dihydrochromeno[3,4-d]imidazole derivatives as microsomal prostaglandin E2 synthase-1 (mPGES-1) inhibitors: SAR and in vivo efficacy in hyperalgesia pain model” (Bioorg Med Chem Lett, 2017):

Tests used:
Assay type in all cases: cell-based
Prostaglandin E synthase [1] = target: T1, Prostaglandin E synthase (Homo sapiens, UniProt O14684); assay: Inhibition of recombinant human mPGES-1 expressed in CHO cells assessed as reduction in PGE2 formation using PGH2 a substrate preincubated for 10 mins followed by substrate addition measured after 1 min
T1 sequence (O14684 whole entry): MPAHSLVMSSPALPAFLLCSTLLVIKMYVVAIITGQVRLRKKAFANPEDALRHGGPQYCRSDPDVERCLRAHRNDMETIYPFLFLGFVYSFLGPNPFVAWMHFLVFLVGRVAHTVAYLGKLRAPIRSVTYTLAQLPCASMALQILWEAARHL
Method in brief: (§1)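 mPGES-1 enzyme inhibition. % inhibition values are means of two experiments in duplicate. IC50 values were derived from graphs of at least two experiments in duplicate.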

Prostaglandin E synthase [2] = target: T1, Prostaglandin E synthase; assay: Inhibition of mPGES-1 in human A549 cells assessed as decrease in IL1beta induced PGE2 release preincubated for 30 mins followed by IL-1beta addition after 16 to 20 hrs by HTRF method
[3] = target: T2, Prostaglandin E synthase (Homo sapiens) (UniProt O14684); assay: Inhibition of recombinant human mPGES-1 expressed in CHO cells assessed as reduction in PGE2 formation at 1 uM using PGH2 a substrate preincubated for 10 mins followed by substrate addition measured after 1 min relative to control; method in brief: as §1
T2 sequence (whole entry): T1 sequence (O14684 whole entry)

[4] = target: T2, Prostaglandin E synthase (Homo sapiens); assay: Inhibition of recombinant human mPGES-1 expressed in CHO cells assessed as reduction in PGE2 formation at 10 uM using PGH2 a substrate preincubated for 10 mins followed by substrate addition measured after 1 min relative to control; method in brief: as §1

Row | Compound | IC50 (Prostaglandin E synthase [1]) [nM] | IC50 (Prostaglandin E synthase [2]) [nM] | inhibition [3] [%] | inhibition [4] [%]
1 | CC1(C)Oc2cc(C#Cc3cccc(C(F)(F)F)c3)ccc2-c2nc(-c3c(F)cccc3Cl)[nH]c21 | 29.3 |  |  | 
2 | CC1(C)Oc2cc(C#Cc3ccc(C(F)(F)F)cn3)ccc2-c2nc(-c3c(F)cccc3Cl)[nH]c21 | 320 |  |  | 
3 | CC1(C)Oc2cc(C#Cc3cc(F)ccc3C(F)(F)F)ccc2-c2[nH]c(-c3c(F)cccc3Cl)nc21 | 21 | 706 |  | 
4 | CC1(C)Oc2cc(C#Cc3ccccc3Cl)ccc2-c2nc(-c3c(F)cccc3Cl)[nH]c21 | 64.7 |  |  | 
5 | CC1(C)Oc2cc(C(=O)Nc3ccc(Cl)c(F)c3)ccc2-c2[nH]c(-c3c(F)cccc3Cl)nc21 | 187 |  | 83.5 | 84.5
6 | CC1(C)Oc2cc(C#Cc3ccccc3)ccc2-c2nc(-c3c(F)cccc3Cl)[nH]c21 | 83 |  |  | 
7 | CC1(C)Oc2cc(Br)ccc2-c2[nH]c(-c3c(F)cccc3Cl)nc21 |  |  | 40.8 | 94.1
8 | CC1(C)Oc2cc(C#Cc3ccccc3C(F)(F)F)ccc2-c2nc(-c3c(Cl)cncc3Cl)[nH]c21 | 81.3 |  |  | 
9 | CC1(C)Oc2cc(I)ccc2-c2[nH]c(-c3c(F)cccc3Cl)nc21 |  |  | 44.3 | 84.2
10 | CC1(C)Oc2cc(C#Cc3cc(C(F)(F)F)ccc3F)ccc2-c2nc(-c3c(F)cccc3Cl)[nH]c21 | 25 | 461 |  | 
11 | CC1(C)Oc2cc(-c3ccc(Cl)cc3)ccc2-c2[nH]c(-c3c(F)cccc3Cl)nc21 |  |  | 76 | 94.8
12 | CC1(C)Oc2cc(C#Cc3c(F)cccc3C(F)(F)F)ccc2-c2nc(-c3c(C#N)cccc3C#N)[nH]c21 | 12.7 | 836 |  | 
13 | CC1(C)Oc2nc(C#Cc3cc(C(F)(F)F)ccc3Cl)ccc2-c2nc(-c3c(F)cccc3Cl)[nH]c21 |  |  | 65 | 63
14 | CC1(C)Oc2cc(C#Cc3cncnc3)ccc2-c2nc(-c3c(F)cccc3Cl)[nH]c21 | 797 |  |  | 
15 | CC1(C)Oc2cc(C#Cc3ccccc3C(F)(F)F)ccc2-c2[nH]c(-c3c(F)cccc3Cl)nc21 | 15.6 | 693 |  | 
16 | CC1(C)Oc2cc(C#Cc3cccc(Cl)c3)ccc2-c2nc(-c3c(F)cccc3Cl)[nH]c21 | 39.2 |  |  | 
17 | CC1(C)Oc2cc(C#Cc3c(F)cccc3C(F)(F)F)ccc2-c2[nH]c(-c3c(F)cccc3Cl)nc21 | 12.3 | 691 |  | 
18 | CC1(C)Oc2cc(C#Cc3cc(F)ccc3C(F)(F)F)ccc2-c2nc(-c3c(Cl)cncc3Cl)[nH]c21 | 31.5 |  |  | 
19 | CC1(C)Oc2cc(C#Cc3ccc(C(F)(F)F)cc3Cl)ccc2-c2nc(-c3c(F)cncc3Cl)[nH]c21 | 73.9 |  |  | 
20 | CC1(C)Oc2cc(C(=O)Nc3ccc(C(F)(F)F)cc3)ccc2-c2[nH]c(-c3c(F)cccc3Cl)nc21 | 252 |  | 86.7 | 92.9
21 | CC1(C)Oc2cc(C#Cc3cc(C(F)(F)F)ccc3Cl)ccc2-c2nc(-c3c(C#N)cccc3C#N)[nH]c21 | 3.89 | 1200 |  | 
22 | CC1(C)Oc2cc(C#Cc3ccccc3OC(F)(F)F)ccc2-c2[nH]c(-c3c(C#N)cccc3C#N)nc21 | 11.8 | 267 |  | 
23 | CC1(C)Oc2cc(C#Cc3ccc(C(F)(F)F)cc3)ccc2-c2[nH]c(-c3c(F)cccc3Cl)nc21 | 61.8 |  |  | 
24 | CC1(C)Oc2nc(C#Cc3c(F)cccc3C(F)(F)F)ccc2-c2nc(-c3c(F)cccc3Cl)[nH]c21 |  |  | 75 | 76

Row | Compound | IC50 (Prostaglandin E synthase [1]) [nM] | IC50 (Prostaglandin E synthase [2]) [nM] | inhibition [3] [%] | inhibition [4] [%]
25 | CC1(C)Oc2cc(C(=O)Nc3cccc(C(F)(F)F)c3)ccc2-c2[nH]c(-c3c(F)cccc3Cl)nc21 |  |  | 70.4 | 83.6
26 | CC1(C)Oc2cc(C#Cc3ccc(F)c(C(F)(F)F)c3)ccc2-c2nc(-c3c(F)cccc3Cl)[nH]c21 | 29.6 | 1250 |  | 
27 | CC1(C)Oc2cc(C#Cc3cc(Cl)ccc3Cl)ccc2-c2nc(-c3c(C#N)cccc3C#N)[nH]c21 | 12.7 | 2320 |  | 
28 | CC1(C)Oc2cc(-c3ccc(C(F)(F)F)cc3)ccc2-c2[nH]c(-c3c(F)cccc3Cl)nc21 | 191 |  | 81.4 | 83.3
29 | CC1(C)Oc2cc(C#Cc3cc(C(F)(F)F)ccc3Cl)ccc2-c2nc(-c3c(Cl)cncc3Cl)[nH]c21 | 33.1 |  |  | 
30 | CC1(C)Oc2cc(C#Cc3ccncc3F)ccc2-c2nc(-c3c(F)cccc3Cl)[nH]c21 | 641 |  |  | 
31 | CC1(C)Oc2cc(Br)ccc2-c2[nH]c(-c3c(Br)cccc3Br)nc21 | 710 |  | 68.6 | 92
32 | CC1(C)Oc2cc(-c3nc(C4CC4)no3)ccc2-c2[nH]c(-c3c(F)cccc3Cl)nc21 |  |  | 89 | 98.6
33 | CC1(C)Oc2cc(C#Cc3ccc(Cl)cc3C(F)(F)F)ccc2-c2nc(-c3c(F)cccc3Cl)[nH]c21 | 7.76 | 2830 |  | 
34 | CC1(C)Oc2cc(Cl)ccc2-c2[nH]c(-c3c(Br)cccc3Br)nc21 | 325 |  | 74 | 89
35 | CC1(C)Oc2cc(C#Cc3ccc(Cl)cc3)ccc2-c2nc(-c3c(F)cccc3Cl)[nH]c21 | 38.2 |  |  | 
36 | CC1(C)Oc2cc(-c3ccc(OC(F)(F)F)cc3)ccc2-c2[nH]c(-c3c(F)cccc3Cl)nc21 |  |  | 70.1 | 86.9
37 | Cc1cnc(C#Cc2ccc3c(c2)OC(C)(C)c2[nH]c(-c4c(F)cccc4Cl)nc2-3)s1 | 465 |  |  | 
38 | CC1(C)Oc2cc(-c3nc4ccccc4[nH]3)ccc2-c2nc(-c3c(F)cccc3Cl)[nH]c21 |  |  | 12.2 | 75.5
39 | CC1(C)Oc2cc(C#Cc3ccc(C(F)(F)F)cc3Cl)ccc2-c2nc(-c3c(F)cccc3Cl)[nH]c21 | 28.2 |  |  | 
40 | CC1(C)Oc2cc(C#Cc3cccc(Cl)c3Cl)ccc2-c2nc(-c3c(F)cccc3Cl)[nH]c21 | 35.5 |  |  | 
41 | CC1(C)Oc2cc(C#Cc3c(Cl)cccc3Cl)ccc2-c2nc(-c3c(F)cccc3Cl)[nH]c21 | 11.2 |  |  | 
42 | CC1(C)Oc2cc(C#Cc3ccccc3C(F)(F)F)ccc2-c2nc(-c3c(F)cncc3Cl)[nH]c21 | 170 |  |  | 
43 | Cc1csc(NC(=O)c2ccc3c(c2)OC(C)(C)c2nc(-c4c(F)cccc4Cl)[nH]c2-3)n1 |  |  | 52.8 | 67.2
44 | CC1(C)Oc2nc(C#Cc3ccccc3C(F)(F)F)ccc2-c2nc(-c3c(F)cccc3Cl)[nH]c21 | 407 |  |  | 
45 | CC1(C)Oc2cc(C#Cc3ccccc3OC(F)(F)F)ccc2-c2[nH]c(-c3c(F)cccc3Cl)nc21 | 19.9 | 578 |  | 
46 | CC1(C)Oc2cc(C#Cc3cc(Cl)ccc3Cl)ccc2-c2[nH]c(-c3c(F)cccc3Cl)nc21 | 9.3 | 1420 |  | 
47 | CC1(C)Oc2cc(C#Cc3ccccc3)ccc2-c2[nH]c(-c3c(C#N)cccc3C#N)nc21 | 24.8 | 984 |  | 
48 | CC1(C)Oc2cc(C(=O)NC3CCCCC3)ccc2-c2nc(-c3c(F)cccc3Cl)[nH]c21 |  |  | 56 | 68
